Assay results published in ChEMBL document CHEMBL2146464, “Structure-activity relationship study of nitrosopyrimidines acting as antifungal agents” (Bioorg Med Chem, 2012).
In brackets after ≈: the same amount, converted by molar mass. Activity calls are given as the source filed them. The rule behind the calls is not given here.

Key:
Aspergillus flavus = assay: Antifungal activity against Aspergillus flavus ATCC 9170 at 0.98 to 250 ug/mL by NCCLS broth microdilution method; type: functional, organism-based
Outline: (§1)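 MIC by broth microdilution per NCCLS M27-A3/M38-A2 in RPMI-1640 buffered to pH 7.0 with MOPS. Twofold dilutions from 250–0.98 µg/mL, final DMSO ≤1%. Inoculum 1–5 × 10³ CFU/mL. Incubated in a moist dark chamber, 30 °C for Aspergillus and 28–30 °C for dermatophytes. Read visually when control growth allowed. Endpoint is the lowest concentration giving total inhibition of visible growth (MIC100).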

[1] = tested on: Trichophyton mentagrophytes; assay: Antifungal activity against Trichophyton mentagrophytes ATCC 9972 by NCCLS broth microdilution method; type: functional; details: read-out: MIC100; outline: as §1
Candida albicans [2] = assay: Antifungal activity against Candida albicans ATCC 10231 assessed as growth inhibition at 3.9 ug/mL after 24 hrs by microplate reader analysis; type: functional; details: ATCC 10231, 24 h, read-out: GI
Outline: (§2)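 96-well RPMI-1640 wells with compound at final 250–0.98 µg/mL (DMSO ≤1%). Inoculum 100 µL, 1–5 × 10³ CFU/mL, 200 µL final. Each well includes growth (DMSO, no compound) and sterility controls. % inhibition = 100 − (CTW−SCW)/(GCW−SCW) × 100, run in duplicate.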

Candida tropicalis [3] = assay: Antifungal activity against Candida tropicalis assessed as growth inhibition at 62.5 ug/mL by microplate reader analysis; type: functional; details: read-out: GI
[4] = Acute toxicity in bony fish assessed as mortality at 5 ug/mL after 96 hrs; details: actinopterygii; read-out: Activity
Outline: (§3)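 Guppy (Poecilia reticulata) acute static exposure: 10 fish per concentration in 2 L wide-mouthed jars holding the test solution. Compounds were added from […] to give the final concentrations. Dead fish were counted and removed every 24 h, with general condition noted; percentage mortality was scored at 96 h. Two experiments, each in triplicate.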

Candida albicans [5] = assay: Antifungal activity against Candida albicans ATCC 10231 assessed as growth inhibition at 31.25 ug/mL after 24 hrs by microplate reader analysis; type: functional; details: ATCC 10231, 24 h, read-out: GI; outline: as §2
Aspergillus niger = assay: Antifungal activity against Aspergillus niger ATCC 9029 at 0.98 to 250 ug/mL by NCCLS broth microdilution method; type: functional, organism-based; outline: as §1
Trichophyton rubrum [6] = assay: Antifungal activity against Trichophyton rubrum CCC 110 by NCCLS broth microdilution method; type: functional; details: read-out: MIC100; outline: as §1
[7] = Acute toxicity in bony fish assessed as mortality at 35 ug/mL after 96 hrs; details: actinopterygii; read-out: Activity; outline: as §3
Cryptococcus neoformans [8] = assay: Fungicidal activity against Cryptococcus neoformans ATCC 32264 after 48 hrs by agar plate dilution method; type: functional; details: ATCC 32264, 48 h
Outline: (§4)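 MFC: after the microdilution MIC, material from each clear well was plated onto RPMI-1640 agar buffered with MOPS. Plates incubated at 30 °C and read after 48 h. MFC is the lowest concentration giving total inhibition of visible growth.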

Candida tropicalis [9] = assay: Antifungal activity against Candida tropicalis by microplate reader analysis; type: functional
Candida albicans [10] = assay: Antifungal activity against Candida albicans ATCC 10231 assessed as growth inhibition at 125 ug/mL after 24 hrs by microplate reader analysis; type: functional; details: ATCC 10231, 24 h, read-out: GI; outline: as §2
Cryptococcus neoformans [11] = assay: Antifungal activity against Cryptococcus neoformans ATCC 32264 assessed as growth inhibition at 62.5 ug/mL after 48 hrs by microplate reader analysis; type: functional; details: ATCC 32264, 48 h, read-out: GI
Outline: (§5)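 Microplate growth-inhibition assay in RPMI-1640, compound at final 250–0.98 µg/mL (DMSO ≤1%). Inoculum 1–5 × 10³ CFU/mL. Sterility and DMSO growth controls included. Percent inhibition is computed from blank-corrected OD relative to the growth control, tested in duplicate.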

Cryptococcus neoformans [12] = assay: Antifungal activity against Cryptococcus neoformans ATCC 32264 after 48 hrs by microplate reader analysis; type: functional; details: ATCC 32264, 48 h; outline: as §5
Candida albicans [13] = assay: Antifungal activity against Candida albicans ATCC 10231 assessed as growth inhibition at 15.6 ug/mL after 24 hrs by microplate reader analysis; type: functional; details: ATCC 10231, 24 h, read-out: GI; outline: as §2
Nannizzia gypsea [14] = assay: Antifungal activity against Microsporum gypseum CCC 115 by NCCLS broth microdilution method; type: functional; details: read-out: MIC100; outline: as §1
Cryptococcus neoformans [15] = assay: Antifungal activity against Cryptococcus neoformans ATCC 32264 assessed as growth inhibition at 250 ug/mL after 48 hrs by microplate reader analysis; type: functional; details: ATCC 32264, 48 h, read-out: GI; outline: as §5
Cryptococcus neoformans [16] = assay: Antifungal activity against Cryptococcus neoformans ATCC 32264 assessed as growth inhibition at 31.25 ug/mL after 48 hrs by microplate reader analysis; type: functional; details: ATCC 32264, 48 h, read-out: GI; outline: as §5
Cryptococcus neoformans [17] = assay: Antifungal activity against Cryptococcus neoformans ATCC 32264 assessed as growth inhibition at 125 ug/mL after 48 hrs by microplate reader analysis; type: functional; details: ATCC 32264, 48 h, read-out: GI; outline: as §5
Candida albicans [18] = assay: Antifungal activity against Candida albicans ATCC 10231 after 48 hrs by NCCLS broth microdilution method; type: functional; details: ATCC 10231, 48 h, read-out: MIC100
Outline: (§6)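 Yeast MIC by NCCLS M27-A3 broth microdilution in RPMI-1640 buffered to pH 7.0 with MOPS. Twofold dilutions of 250–0.98 µg/mL, final DMSO ≤1%. Inoculum 1–5 × 10³ CFU/mL. Incubated at 30 °C in a moist dark chamber. Read visually at 48 h. MIC100 is the lowest concentration with no visible growth versus drug-free control.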

Candida tropicalis [19] = assay: Antifungal activity against Candida tropicalis assessed as growth inhibition at 7.8 ug/mL by microplate reader analysis; type: functional; details: read-out: GI
Cryptococcus neoformans [20] = assay: Antifungal activity against Cryptococcus neoformans ATCC 32264 assessed as growth inhibition at 3.9 ug/mL after 48 hrs by microplate reader analysis; type: functional; details: ATCC 32264, 48 h, read-out: GI; outline: as §5
Candida tropicalis [21] = assay: Antifungal activity against Candida tropicalis assessed as growth inhibition at 31.25 ug/mL by microplate reader analysis; type: functional; details: read-out: GI
Nannizzia gypsea [22] = assay: Fungicidal activity against Microsporum gypseum CCC 115 after 48 hrs by agar plate dilution method; type: functional; details: CCC 115, 48 h; outline: as §4
Aspergillus fumigatus = assay: Antifungal activity against Aspergillus fumigatus ATCC 26934 at 0.98 to 250 ug/mL by NCCLS broth microdilution method; type: functional, organism-based; outline: as §1
Candida tropicalis [23] = assay: Antifungal activity against Candida tropicalis after 48 hrs by NCCLS broth microdilution method; type: functional; details: read-out: MIC100; outline: as §6
Candida albicans [24] = assay: Antifungal activity against Candida albicans ATCC 10231 assessed as growth inhibition at 7.8 ug/mL after 24 hrs by microplate reader analysis; type: functional; details: ATCC 10231, 24 h, read-out: GI; outline: as §2
Candida tropicalis [25] = assay: Fungicidal activity against Candida tropicalis after 48 hrs by agar plate dilution method; type: functional; outline: as §4
Candida tropicalis [26] = assay: Antifungal activity against Candida tropicalis assessed as growth inhibition at 15.6 ug/mL by microplate reader analysis; type: functional; details: read-out: GI
Candida albicans [27] = assay: Antifungal activity against Candida albicans ATCC 10231 assessed as growth inhibition at 250 ug/mL after 24 hrs by microplate reader analysis; type: functional; details: ATCC 10231, 24 h, read-out: GI; outline: as §2
Candida tropicalis [28] = assay: Antifungal activity against Candida tropicalis assessed as growth inhibition at 125 ug/mL by microplate reader analysis; type: functional; details: read-out: GI
Cryptococcus neoformans [29] = assay: Antifungal activity against Cryptococcus neoformans ATCC 32264 assessed as growth inhibition at 7.8 ug/mL after 48 hrs by microplate reader analysis; type: functional; details: ATCC 32264, 48 h, read-out: GI; outline: as §5
Candida albicans [30] = assay: Antifungal activity against Candida albicans ATCC 10231 after 24 hrs by microplate reader analysis; type: functional; details: ATCC 10231, 24 h; outline: as §2
Candida albicans [31] = assay: Antifungal activity against Candida albicans ATCC 10231 assessed as growth inhibition at 62.5 ug/mL after 24 hrs by microplate reader analysis; type: functional; details: ATCC 10231, 24 h, read-out: GI; outline: as §2
Cryptococcus neoformans [32] = assay: Antifungal activity against Cryptococcus neoformans ATCC 32264 assessed as growth inhibition at 15.6 ug/mL after 48 hrs by microplate reader analysis; type: functional; details: ATCC 32264, 48 h, read-out: GI; outline: as §5
Candida tropicalis [33] = assay: Antifungal activity against Candida tropicalis assessed as growth inhibition at 3.9 ug/mL by microplate reader analysis; type: functional; details: read-out: GI
[34] = tested on: Trichophyton mentagrophytes; assay: Fungicidal activity against Trichophyton mentagrophytes ATCC 9972 after 48 hrs by agar plate dilution method; type: functional; details: ATCC 9972, 48 h; outline: as §4
Cryptococcus neoformans [35] = assay: Antifungal activity against Cryptococcus neoformans ATCC 32264 after 48 hrs by NCCLS broth microdilution method; type: functional; details: ATCC 32264, 48 h, read-out: MIC100; outline: as §6
Candida tropicalis [36] = assay: Antifungal activity against Candida tropicalis assessed as growth inhibition at 250 ug/mL by microplate reader analysis; type: functional; details: read-out: GI
Trichophyton rubrum [37] = assay: Fungicidal activity against Trichophyton rubrum CCC 110 after 48 hrs by agar plate dilution method; type: functional; details: CCC 110, 48 h
Outline: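 Samples from each clear well of the MIC broth microdilution tray were plated onto RPMI-1640 agar buffered with MOPS. That tray had compounds twofold diluted in RPMI (pH 7.0, MOPS) from 250–0.98 µg/mL with inoculum of 1–5 × 10³ CFU/mL, incubated at 28–30 °C for dermatophytes. Plates were incubated at 30 °C and read at 48 h. MFC was taken as the lowest concentration giving total inhibition of visible growth.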

Candida albicans [38] = assay: Fungicidal activity against Candida albicans ATCC 10231 after 48 hrs by agar plate dilution method; type: functional; details: ATCC 10231, 48 h; outline: as §4

COc1nc(N)c(N=O)c(Nc2ccccc2)n1
Activity (Aspergillus flavus): inactive | MIC [1]: 125 µg/mL (≈ 510 µM) | inhibition of growth at 3.9 µg/mL (Candida albicans [2]): 4.7% | inhibition of growth at 62.5 µg/mL (Candida tropicalis [3]): 100% | mortality at 96 h, 5 ug/mL [4]: 0% | inhibition of growth at 31.25 µg/mL (Candida albicans [5]): 100% | Activity (Aspergillus niger): inactive | MIC (Trichophyton rubrum [6]): 125 µg/mL (≈ 510 µM) | mortality at 96 h, 35 ug/mL [7]: 0% | MFC (Cryptococcus neoformans [8]): 62.5 µg/mL (≈ 255 µM) | MIC50 (Candida tropicalis [9]): 7.8 µg/mL (≈ 31.8 µM) | inhibition of growth at 125 µg/mL (Candida albicans [10]): 100% | inhibition of growth at 62.5 µg/mL (Cryptococcus neoformans [11]): 100% | MIC50 (Cryptococcus neoformans [12]): 1.95 µg/mL (≈ 7.95 µM) | inhibition of growth at 15.6 µg/mL (Candida albicans [13]): 98.1% | MIC (Nannizzia gypsea [14]): 62.5 µg/mL (≈ 255 µM) | inhibition of growth at 250 µg/mL (Cryptococcus neoformans [15]): 100% | inhibition of growth at 31.25 µg/mL (Cryptococcus neoformans [16]): 100% | inhibition of growth at 125 µg/mL (Cryptococcus neoformans [17]): 100% | MIC (Candida albicans [18]): 31.2 µg/mL (≈ 127 µM) | inhibition of growth at 7.8 µg/mL (Candida tropicalis [19]): 87.2% | inhibition of growth at 3.9 µg/mL (Cryptococcus neoformans [20]): 76.2% | inhibition of growth at 31.25 µg/mL (Candida tropicalis [21]): 100% | MFC (Nannizzia gypsea [22]): 62.5 µg/mL (≈ 255 µM) | Activity (Aspergillus fumigatus): inactive | MIC (Candida tropicalis [23]): 31.2 µg/mL (≈ 127 µM) | inhibition of growth at 7.8 µg/mL (Candida albicans [24]): 85% | MFC (Candida tropicalis [25]): 31.2 µg/mL (≈ 127 µM) | inhibition of growth at 15.6 µg/mL (Candida tropicalis [26]): 88.2% | inhibition of growth at 250 µg/mL (Candida albicans [27]): 100% | inhibition of growth at 125 µg/mL (Candida tropicalis [28]): 100% | inhibition of growth at 7.8 µg/mL (Cryptococcus neoformans [29]): 91.2% | MIC50 (Candida albicans [30]): 7.8 µg/mL (≈ 31.8 µM) | inhibition of growth at 62.5 µg/mL (Candida albicans [31]): 100% | inhibition of growth at 15.6 µg/mL (Cryptococcus neoformans [32]): 100% | inhibition of growth at 3.9 µg/mL (Candida tropicalis [33]): 4.1% | MFC [34]: 250 µg/mL (≈ 1020 µM) | MIC (Cryptococcus neoformans [35]): 15.6 µg/mL (≈ 63.6 µM) | inhibition of growth at 250 µg/mL (Candida tropicalis [36]): 100% | MFC (Trichophyton rubrum [37]): 250 µg/mL (≈ 1020 µM) | MFC (Candida albicans [38]): 31.2 µg/mL (≈ 127 µM)
